What all share (format): ADME
Data set [1] addresses T1, Solute carrier family 15 member 1 (Mus musculus, UniProt Q9JIP7).
T1 sequence (Q9JIP7 whole entry): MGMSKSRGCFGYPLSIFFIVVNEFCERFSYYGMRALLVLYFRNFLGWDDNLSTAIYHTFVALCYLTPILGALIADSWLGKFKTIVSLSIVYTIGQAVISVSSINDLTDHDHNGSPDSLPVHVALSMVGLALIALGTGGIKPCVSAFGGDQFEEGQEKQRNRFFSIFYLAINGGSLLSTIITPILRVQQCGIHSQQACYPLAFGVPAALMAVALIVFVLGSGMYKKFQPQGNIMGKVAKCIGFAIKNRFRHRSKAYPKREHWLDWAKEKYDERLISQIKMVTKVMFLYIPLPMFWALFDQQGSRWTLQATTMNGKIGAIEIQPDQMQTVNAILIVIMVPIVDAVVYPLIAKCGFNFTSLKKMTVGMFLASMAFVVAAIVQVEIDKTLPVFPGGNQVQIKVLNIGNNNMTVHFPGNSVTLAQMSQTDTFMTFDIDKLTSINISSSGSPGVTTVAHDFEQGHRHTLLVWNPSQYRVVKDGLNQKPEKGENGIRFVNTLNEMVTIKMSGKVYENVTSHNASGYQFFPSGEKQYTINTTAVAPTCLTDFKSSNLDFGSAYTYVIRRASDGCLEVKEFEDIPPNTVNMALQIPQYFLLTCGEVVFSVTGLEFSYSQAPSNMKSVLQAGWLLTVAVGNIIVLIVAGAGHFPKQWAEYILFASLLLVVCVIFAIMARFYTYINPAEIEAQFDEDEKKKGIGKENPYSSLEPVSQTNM
The experiment in a line: Drug uptake in Pichia pastoris GS115 expressing mouse recombinant PEPT1 at 5 uM after 30s by dual-channel liquid scintillation counting analysis in presence of acyclovir relative to control. As to conditions: 0.5 min. Put shortly:
(§1)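 [3H]GlySar 5.0 µM final, 30-s uptake at 24°C in 100 mM potassium phosphate pH 6.5, with or without a potential inhibitor at 10 mM. Cells are methanol-induced transformants. Values are vector-subtracted and expressed as percent of buffer control. Mean ± SE (n=3). ANOVA with Dunnett's test.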

Data set [2] addresses T1, Solute carrier family 15 member 1. Nature of the data set: Drug uptake in Pichia pastoris GS115 expressing mouse recombinant PEPT1 at 5 uM after 30s by dual-channel liquid scintillation counting analysis in presence of valacyclovir relative to control. As to conditions: in vivo, 0.5 min. The method, boiled down: as §1
Data set [3] deals with T2, Solute carrier family 15 member 1 (Homo sapiens, UniProt P46059).
T2 sequence (P46059 whole entry): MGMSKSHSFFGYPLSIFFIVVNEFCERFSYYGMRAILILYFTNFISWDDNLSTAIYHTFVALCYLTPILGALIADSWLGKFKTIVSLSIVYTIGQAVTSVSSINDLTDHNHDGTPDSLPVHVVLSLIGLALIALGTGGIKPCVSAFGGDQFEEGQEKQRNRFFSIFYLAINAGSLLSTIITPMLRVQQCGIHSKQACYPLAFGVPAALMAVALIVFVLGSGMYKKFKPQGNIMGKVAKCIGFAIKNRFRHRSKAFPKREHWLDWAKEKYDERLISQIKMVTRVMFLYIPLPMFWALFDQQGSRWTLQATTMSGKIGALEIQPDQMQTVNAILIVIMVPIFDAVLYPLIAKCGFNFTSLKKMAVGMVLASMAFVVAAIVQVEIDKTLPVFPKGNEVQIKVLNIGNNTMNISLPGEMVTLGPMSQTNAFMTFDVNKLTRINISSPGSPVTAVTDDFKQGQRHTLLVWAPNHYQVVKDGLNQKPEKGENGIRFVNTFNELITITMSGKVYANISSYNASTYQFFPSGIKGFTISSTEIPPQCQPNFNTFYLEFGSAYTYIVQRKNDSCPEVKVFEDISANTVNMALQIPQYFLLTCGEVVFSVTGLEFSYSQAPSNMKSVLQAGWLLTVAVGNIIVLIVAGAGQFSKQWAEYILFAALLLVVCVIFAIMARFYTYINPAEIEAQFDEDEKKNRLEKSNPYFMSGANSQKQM
Nature of the data set: Drug uptake in Pichia pastoris GS115 expressing human recombinant PEPT1 at 5 uM after 30s by dual-channel liquid scintillation counting analysis in presence of cephalothin relative to control. As to conditions: 0.5 min. Put shortly: as §1

The target in data set [4] is T3, Solute carrier family 15 member 1 (Rattus norvegicus, UniProt P51574).
T3 sequence (P51574 whole entry): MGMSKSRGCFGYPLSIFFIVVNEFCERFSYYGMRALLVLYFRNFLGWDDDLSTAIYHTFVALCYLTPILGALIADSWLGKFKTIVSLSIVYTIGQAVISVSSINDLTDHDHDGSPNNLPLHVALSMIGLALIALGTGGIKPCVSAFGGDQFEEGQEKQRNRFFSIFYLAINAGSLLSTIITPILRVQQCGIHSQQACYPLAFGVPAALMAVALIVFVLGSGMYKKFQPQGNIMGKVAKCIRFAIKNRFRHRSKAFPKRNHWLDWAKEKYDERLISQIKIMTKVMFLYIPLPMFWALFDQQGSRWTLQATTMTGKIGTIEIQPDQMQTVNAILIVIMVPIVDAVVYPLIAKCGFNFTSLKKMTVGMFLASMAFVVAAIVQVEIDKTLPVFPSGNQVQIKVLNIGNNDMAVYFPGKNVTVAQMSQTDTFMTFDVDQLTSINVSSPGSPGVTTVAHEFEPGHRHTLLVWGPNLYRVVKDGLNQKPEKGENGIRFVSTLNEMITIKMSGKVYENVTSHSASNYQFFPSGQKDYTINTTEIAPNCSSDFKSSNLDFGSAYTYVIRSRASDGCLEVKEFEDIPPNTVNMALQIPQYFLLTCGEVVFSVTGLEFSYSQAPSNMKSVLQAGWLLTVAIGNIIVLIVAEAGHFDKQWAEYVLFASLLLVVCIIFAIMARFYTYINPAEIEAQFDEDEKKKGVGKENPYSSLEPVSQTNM
Nature of the data set: Drug uptake in Pichia pastoris GS115 expressing rat recombinant PEPT1 at 5 uM after 30s by dual-channel liquid scintillation counting analysis in presence of cephalothin relative to control. As to conditions: 0.5 min. The method, boiled down:
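Rat PEPT1 (pPIC3.5K-rPept1) in GS115 His+Mut+ transformant, methanol-induced 20-24 hr in BMMY at 30°C, washed into 100 mM potassium phosphate pH 6.5. [3H]GlySar final 5.0 µM with inhibitor at 10 mM, 30 sec at 24°C. Counts taken by liquid scintillation after 24 hr standing. Values are vector-subtracted and given as % of buffer control. Mean ± SE, n=3.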

Data set [5] concerns the target T1, Solute carrier family 15 member 1. The experiment in a line: Drug uptake in Pichia pastoris GS115 expressing mouse recombinant PEPT1 at 5 uM after 30s by dual-channel liquid scintillation counting analysis in presence of SITS relative to control. As to conditions: 0.5 min. The method, boiled down: as §1
For data set [6] the target is unchanged. Nature of the data set: Drug uptake in Pichia pastoris GS115 expressing mouse recombinant PEPT1 at 5 uM after 30s by dual-channel liquid scintillation counting analysis in presence of L-histidine relative to control. As to conditions: 0.5 min. Put shortly: as §1
The target of data set [7] is T3, Solute carrier family 15 member 1. The experiment in a line: Drug uptake in Pichia pastoris GS115 expressing rat recombinant PEPT1 at 5 uM after 30s by dual-channel liquid scintillation counting analysis in presence of GlyPro relative to control. As to conditions: in vivo, 0.5 min. The method, boiled down: as §1

Molecules are shown by their SMILES.

In the case of `[3H]C(C(=O)O)N(C)C(=O)CN` (configuration not stated), the Drug uptake in data set [1] turned out to be 99.8%; in data set [2], 4.5%; in data set [3], 84.8%; in data set [4], 119%; in data set [5], 86.1%; in data set [6] it was 103%. The Drug uptake in data set [7] was 0.6%.

For the origin of these results see ChEMBL document CHEMBL3526053, “Species-dependent uptake of glycylsarcosine but not oseltamivir in Pichia pastoris expressing the rat, mouse, and human intestinal peptide transporter PEPT1” (Drug Metab Dispos, 2012).
